# Laboratory results: ChEMBL document CHEMBL1122071, “Avermectin acyl derivatives with anthelmintic activity” (1982)
# Key:
# Type in all cases: functional
# [1] = tested on: Trichostrongylus colubriformis; assay: Minimal dose necessary to eliminate > 83% of Trichostrongylus colubriformis infection in gerbils
# [2] = tested on: Trichostrongylus colubriformis; assay: Anthelmintic efficacy against Trichostrongylus colubriformis in sheep at dose of 0.1 mg/kg administered orally; details: route oral
# Procedure, shortened: (§1)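 Lambs experimentally infected with mixed gastrointestinal nematodes (H. contortus, O. circumcincta, T. axei, T. colubriformis, C. oncophora, Oe. columbianum) were dosed orally, 1–3 sheep per dose. An untreated infected group of 6 was included, with worm burdens given as the geometric mean number of worms per lamb. Efficacy was scored against adult and, where listed, EL4 stages.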
# [3] = tested on: Oesophagostomum columbianum; assay: Anthelmintic efficacy against Oseophagostomum columbianum (Oe. c) in sheep at dose of 0.025 mg/kg administered orally; details: route oral
# Procedure, shortened: (§2)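 Lambs were experimentally infected with mixed gastrointestinal nematodes: Haemonchus contortus, Ostertagia circumcincta, Trichostrongylus axei, T. colubriformis, Cooperia oncophora and Oesophagostomum columbianum. Dosing was oral, in mg/kg, with 3 sheep per dose group. An untreated infected group of 6 sheep served as reference, with worm burdens given as the geometric mean per lamb. Immature (EL4) and adult worms were scored separately.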
# Haemonchus contortus [4] = assay: Anthelmintic efficacy against adult Haemonchus contortus (H.c) in sheep at dose of 0.025 mg/kg administered orally; details: route oral; procedure, shortened: as §2
# Cooperia oncophora [5] = assay: Anthelmintic efficacy against adult Cooperia oncopphora (C.o) in sheep at dose of 0.05 mg/kg administered orally; 0-19%; procedure, shortened: as §1
# [6] = tested on: Oesophagostomum columbianum; assay: Anthelmintic efficacy against Oseophagostomum columbianum (Oe. c) in sheep at dose of 0.05 mg/kg administered orally; details: route oral; procedure, shortened: as §2
# Trichostrongylus axei [7] = assay: Anthelmintic efficacy against Trichostrongylus axei (T.a) in sheep at dose of 0.025 mg/kg administered orally; 20-59%; procedure, shortened: as §1
# [8] = tested on: Trichostrongylus colubriformis; assay: Anthelmintic efficacy against Trichostrongylus colubriformis (T.c) in sheep at dose of 0.05 mg/kg administered orally; details: route oral; procedure, shortened: as §2
# [9] = tested on: Teladorsagia circumcincta; assay: Anthelmintic efficacy against immature (EL4) Ostertagia circumcincta (O. c) in sheep at dose of 0.1 mg/kg administered orally; 60-89%
# [10] = tested on: Trichostrongylus colubriformis; assay: Anthelmintic efficacy against Trichostrongylus colubriformis (T.c) in sheep at dose of 0.025 mg/kg administered orally; details: route oral; procedure, shortened: as §1
# [11] = tested on: Teladorsagia circumcincta; assay: Anthelmintic efficacy against adult Ostertagia circumcincta (O. c) in sheep at dose of 0.1 mg/kg administered orally; details: route oral; procedure, shortened: as §1
# Cooperia oncophora [12] = assay: Anthelmintic efficacy against adult Cooperia oncopphora (C.o) in sheep at dose of 0.025 mg/kg administered orally; 0-19%; procedure, shortened: as §1
# Cooperia oncophora [13] = assay: Anthelmintic efficacy against immature (EL4) Cooperia oncopphora (C.o) in sheep at dose of 0.025 mg/kg administered orally; details: route oral
# Cooperia oncophora [14] = assay: Anthelmintic efficacy against adult Cooperia oncopphora (C.o) in sheep at dose of 0.1 mg/kg administered orally; 60-89%; procedure, shortened: as §1
# Haemonchus contortus [15] = assay: Anthelmintic efficacy against adult Haemonchus contortus (H.c) in sheep at dose of 0.05 mg/kg administered orally; details: route oral; procedure, shortened: as §2
# [16] = tested on: Teladorsagia circumcincta; assay: Anthelmintic efficacy against adult Ostertagia circumcincta (O. c) in sheep at dose of 0.05 mg/kg administered orally; details: route oral; procedure, shortened: as §2
# [17] = tested on: Oesophagostomum columbianum; assay: Anthelmintic efficacy against Oseophagostomum columbianum (Oe. c) in sheep at dose of 0.1 mg/kg administered orally; details: route oral; procedure, shortened: as §1
# Cooperia oncophora [18] = assay: Anthelmintic efficacy against immature (EL4) Cooperia oncopphora (C.o) in sheep at dose of 0.1 mg/kg administered orally; details: route oral; procedure, shortened: as §2
# Trichostrongylus axei [19] = assay: Anthelmintic efficacy against Trichostrongylus axei (T.a) in sheep at dose of 0.05 mg/kg administered orally; details: route oral; procedure, shortened: as §2
# [20] = tested on: Teladorsagia circumcincta; assay: Anthelmintic efficacy against adult Ostertagia circumcincta (O. c) in sheep at dose of 0.025 mg/kg administered orally; details: route oral; procedure, shortened: as §1
# [21] = tested on: Teladorsagia circumcincta; assay: Anthelmintic efficacy against immature (EL4) Ostertagia circumcincta (O. c) in sheep at dose of 0.025 mg/kg administered orally; details: route oral
# [22] = tested on: Teladorsagia circumcincta; assay: Anthelmintic efficacy against immature (EL4) Ostertagia circumcincta (O. c) in sheep at dose of 0.05 mg/kg administered orally; 0-19%
# Trichostrongylus axei [23] = assay: Anthelmintic efficacy against Trichostrongylus axei (T.a) in sheep at dose of 0.1 mg/kg administered orally; details: route oral; procedure, shortened: as §1
# Haemonchus contortus [24] = assay: Anthelmintic efficacy against adult Haemonchus contortus (H.c) in sheep at dose of 0.1 mg/kg administered orally; details: route oral; procedure, shortened: as §1
# Cooperia oncophora [25] = assay: Anthelmintic efficacy against immature (EL4) Cooperia oncopphora (C.o) in sheep at dose of 0.05 mg/kg administered orally; 60-89%
# Cooperia oncophora [26] = assay: Anthelmintic efficacy against adult Cooperia oncopphora (C.o) in sheep at dose of 0.25 mg/kg administered orally; 60-89%; procedure, shortened: as §1
# Trichostrongylus axei [27] = assay: Anthelmintic efficacy against Trichostrongylus axei (T.a) in sheep at dose of 0.25 mg/kg administered orally; 0-19%; procedure, shortened: as §1
# [28] = tested on: Oesophagostomum columbianum; assay: Anthelmintic efficacy against Oseophagostomum columbianum (Oe. c) in sheep at dose of 0.25 mg/kg administered orally; 20-59%; procedure, shortened: as §1
# [29] = tested on: Trichostrongylus colubriformis; assay: Anthelmintic efficacy against Trichostrongylus colubriformis (T.c) in sheep at dose of 0.25 mg/kg administered orally; 0-19%; procedure, shortened: as §1
# Haemonchus contortus [30] = assay: Anthelmintic efficacy against adult Haemonchus contortus (H.c) in sheep at dose of 0.25 mg/kg administered orally; 20-59%; procedure, shortened: as §1
# [31] = tested on: Teladorsagia circumcincta; assay: Anthelmintic efficacy against adult Ostertagia circumcincta (O. c) in sheep at dose of 0.25 mg/kg administered orally; 0-19%; procedure, shortened: as §1
smiles,measurement,setting,value
CC[C@H](C)[C@H]1O[C@]2(C=C[C@@H]1C)C[C@@H]1C[C@@H](C/C=C(\C)[C@@H](O[C@H]3C[C@@H](OC)[C@@H](O[C@H]4C[C@@H](OC)[C@@H](OC(N)=O)[C@H](C)O4)[C@H](C)O3)[C@@H](C)/C=C/C=C3\CO[C@@H]4[C@H](O)C(C)=C[C@@H](C(=O)O1)[C@]34O)O2,Dose,[1],0.025 mg/kg
CC[C@H](C)[C@H]1O[C@]2(C=C[C@@H]1C)C[C@@H]1C[C@@H](C/C=C(\C)[C@@H](O[C@H]3C[C@@H](OC)[C@@H](O[C@H]4C[C@@H](OC)[C@@H](OC(=O)N(C)C)[C@H](C)O4)[C@H](C)O3)[C@@H](C)/C=C/C=C3\CO[C@@H]4[C@H](O)C(C)=C[C@@H](C(=O)O1)[C@]34O)O2,Dose,[1],0.06 mg/kg
CC[C@H](C)[C@H]1O[C@]2(CC(O)[C@@H]1C)C[C@@H]1C[C@@H](C/C=C(\C)[C@@H](OC3CC(OC)C(OC4CC(OC)C(O)C(C)O4)C(C)O3)[C@@H](C)/C=C/C=C3\CO[C@@H]4[C@H](O)C(C)=C[C@@H](C(=O)O1)[C@]34O)O2 (some centres not stated) [AVERMECTIN B2A],Dose,[1],0.0125 mg/kg
CC[C@H](C)[C@H]1O[C@]2(C=C[C@@H]1C)C[C@@H]1C[C@@H](C/C=C(\C)[C@@H](O[C@H]3C[C@@H](OC)[C@@H](O[C@H]4C[C@@H](OC)[C@@H](OC(C)=O)[C@H](C)O4)[C@H](C)O3)[C@@H](C)/C=C/C=C3\CO[C@@H]4[C@H](O)C(C)=C[C@@H](C(=O)O1)[C@]34O)O2,Efficacy,[2],>90%
same,Efficacy,[3],>90%
same,Efficacy,Haemonchus contortus [4],>90%
same,Dose,[1],0.031 mg/kg
same,Efficacy,Cooperia oncophora [5],0%
same,Efficacy,[6],>90%
same,Efficacy,Trichostrongylus axei [7],20%
same,Efficacy,[8],>90%
same,Efficacy,[9],60%
same,Efficacy,[10],>90%
same,Efficacy,[11],>90%
same,Efficacy,Cooperia oncophora [12],0%
same,Efficacy,Cooperia oncophora [13],89%
same,Efficacy,Cooperia oncophora [14],60%
same,Efficacy,Haemonchus contortus [15],>90%
same,Efficacy,[16],>90%
same,Efficacy,[17],>90%
same,Efficacy,Cooperia oncophora [18],>90%
same,Efficacy,Trichostrongylus axei [19],>90%
same,Efficacy,[20],>90%
same,Efficacy,[21],19%
same,Efficacy,[22],0%
same,Efficacy,Trichostrongylus axei [23],>90%
same,Efficacy,Haemonchus contortus [24],>90%
same,Efficacy,Cooperia oncophora [25],60%
CCCCCCCC(=O)O[C@H]1[C@H](C)O[C@@H](O[C@H]2[C@H](C)O[C@@H](O[C@@H]3/C(C)=C/C[C@@H]4C[C@@H](C[C@]5(C=C[C@H](C)[C@@H]([C@@H](C)CC)O5)O4)OC(=O)[C@@H]4C=C(C)[C@@H](O)[C@H]5OC/C(=C\C=C\[C@@H]3C)[C@]54O)C[C@H]2OC)C[C@H]1OC,Dose,[1],0.125 mg/kg
CC[C@H](C)[C@H]1O[C@]2(CC(OC(C)=O)[C@@H]1C)C[C@@H]1C[C@@H](C/C=C(\C)[C@@H](OC3CC(OC)C(OC4CC(OC)C(O)C(C)O4)C(C)O3)[C@@H](C)/C=C/C=C3\CO[C@@H]4[C@H](OC)C(C)=C[C@@H](C(=O)O1)[C@]34O)O2 (some centres not stated),Efficacy,Cooperia oncophora [26],60%
same,Dose,[1],0.25 mg/kg
same,Efficacy,Trichostrongylus axei [27],0%
same,Efficacy,[28],20%
same,Efficacy,[29],0%
same,Efficacy,Haemonchus contortus [30],20%
same,Efficacy,[31],0%
CC[C@H](C)[C@H]1O[C@]2(CC(OC(C)=O)[C@@H]1C)C[C@@H]1C[C@@H](C/C=C(\C)[C@@H](OC3CC(OC)C(OC4CC(OC)C(OC(C)=O)C(C)O4)C(C)O3)[C@@H](C)/C=C/C=C3\CO[C@@H]4[C@H](OC(C)=O)C(C)=C[C@@H](C(=O)O1)[C@]34O)O2 (some centres not stated),Dose,[1],0.5 mg/kg
